Results filed as inconclusive are left out.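 Rule for the calls, unless noted: active = cell viability at or below a set limit in both duplicate runs, the limit being the all-compound median minus 4 SD (cut at about 23% in these data, passing the limit was not always enough); inconclusive = no clear call, values can overlap the other calls; inactive = the rest.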
What was measured:
[1] = S. cerevisiae growth inhibition in permissive medium (OD615), pilot counter-assay for S. cerevisiae lifespan shortening project, permissive growth control (AID 705;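 active = growth inhibition above 25% in both replicates, a cutoff set 3 SD above the mean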); conditions: OD615, 24 h, at 10 µM, stronger effect = higher value
Procedure, shortened: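 System – S. cerevisiae with engineered DeaD lifespan system · Buffer or medium – SC raffinose/galactose permissive medium · Schedule – cells pre-grown 4 h, then 24 h compound exposure, 30 °C humidified · Technique – culture turbidity as optical density at 615 nm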

[2] = S. cerevisiae growth inhibition in restrictive medium, OD615, pilot screen, restrictive growth control, yeast lifespan reduction project (AID 706;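 active = growth inhibition above a set limit, 3 SD over mean compound inhibition, in both replicates, cut at about 43% in these data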;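 note: modified DeaD lifespan yeast strain shifted to restrictive glucose medium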); conditions: OD615, 48 h, at 10 µM, stronger effect = higher value
Procedure, shortened: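 Material: engineered S. cerevisiae DeaD strain / Medium: glucose-based CSMM-D restrictive medium / Compound: single dose of 10 µM compound final, 0.25% DMSO / Timing: 4 h pre-incubation, 48 h exposure at 30 °C / Technique: OD615 absorbance reading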

[3] = doxorubicin toxicity protection in MRP-1 cells – H69AR cells, CellTiter-Glo, duplicate, MRP-1 activator project, pilot screen (AID 807;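 active = viability increase at or above a cutoff of the median across tested compounds plus 3 SD, cut at about 8.5% in these data, passing the limit was not always enough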;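 note: compound pretreatment 18-22 h then 72 h combined with doxorubicin; 0% = doxorubicin alone and 100% = vehicle without doxorubicin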); conditions: H69AR viability with doxorubicin, CellTiter-Glo luminescence; at 10 µM; stronger effect = higher value
[4] = viability of HCT116 without oncogenic beta-catenin – human colon tumor cells, pilot screen (AID 823); conditions: HCT116 beta-catenin knockout viability, CellTiter-Glo, 60 h; at 10 µM; stronger effect = lower value;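 note: 0% = wells killed by 20 µM Hyamine and 100% = untreated DMSO cell wells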
[5] = viability of PTEN-null HCT116 cells – cell-based, HCT116 clonal line, CellTiter-Glo, pilot screen (AID 824;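 active = viability at or below 27.92% in each of two runs, the all-compound median minus 4 SD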;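 note: 0% = 20 µM Hyamine control and 100% = vehicle cell control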); conditions: HCT116 PTEN-deleted viability, 60 h, at 10 µM, stronger effect = lower value
[6] = RAM pathway blockade in budding yeast – dse1pr::URA3 reporter, 5-FOA selection, pilot screen (AID 869;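 active = inhibition over a set limit, the all-compound mean plus 3 SD, in both replicate runs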;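 note: 0% = DMSO wells with no growth and 100% = 10 µM 1-NA-PP1 with full growth; RAM network block rescues cells from 5-FOA so hits raise OD615 growth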); conditions: S. cerevisiae dse1pr::URA3 5-FOA growth, OD615, 2 d; at 10 µM; stronger effect = higher value; strain carries analog-sensitive mutant Cbk1 kinase
[7] = RAM signaling pathway blockade in yeast – S. cerevisiae, Pdr1DBD-CYC8 efflux-inhibited sensitized strain, primary screen (AID 1298;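 active = RAM network inhibition above 8.4% in each of two replicates, 3 SD over the compound average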;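 note: 0% = DMSO untreated cells without growth and 100% = 10 µM 1-NA-PP1 full growth; higher means more yeast growth rescued from 5-FOA killing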); conditions: S. cerevisiae cbk1-as DSE1-URA3 strain, 5-FOA growth OD615, 2 d; at 50 µM; stronger effect = higher value

CCOc1ccccc1NC(=O)C1CCN(S(=O)(=O)c2cccc3cccnc23)CC1
inactive: growth inhibition [1] 1.06% | growth inhibition [2] -4.09% | viability increase [3] -3.97% | viability [4] 85.2% | viability [5] 80.9% | inhibition [6] 1.24% | RAM network inhibition [7] 1.72%

COc1ccc(C2C(C(=O)NCc3cccnc3)c3ccccc3C(=O)N2C)cc1OC (configuration not stated)
inactive: growth inhibition [1] -16.2% | growth inhibition [2] -13.9% | viability increase [3] -0.88% | viability [4] 101% | viability [5] 96.6% | inhibition [6] 1.71% | RAM network inhibition [7] -0.99%

CCOC(=O)C1CCCN(C(=O)Cn2nc(Cc3cccnc3)c3ccccc3c2=O)C1 (configuration not stated)
inactive: growth inhibition [1] 3.18% | growth inhibition [2] -7.92% | viability increase [3] 1.09% | viability [4] 99.5% | viability [5] 102% | inhibition [6] 2.21% | RAM network inhibition [7] 2.19%

CC1(C(=O)NCc2cccnc2)CCC(=O)N1CCc1ccccc1 (configuration not stated)
inactive: growth inhibition [1] 4.98% | growth inhibition [2] 3.93% | viability increase [3] -0.87% | viability [4] 97% | viability [5] 102% | inhibition [6] 2.94% | RAM network inhibition [7] 2.65%

CCOC(=O)N1CCN(C(=O)COc2ccc(Br)cc2)CC1
inactive: growth inhibition [1] -16.4% | growth inhibition [2] 11.8% | viability increase [3] 1.9% | viability [4] 100% | viability [5] 90.6% | inhibition [6] 1.12% | RAM network inhibition [7] 6.68%

CC1=C(C(N)=O)C(c2cccc(O)c2)n2nc(CCCO)nc2N1 (configuration not stated)
inactive: growth inhibition [1] -9.85% | growth inhibition [2] -1.35% | viability increase [3] -1.07% | viability [4] 101% | viability [5] 104% | inhibition [6] 2.02% | RAM network inhibition [7] 2.87%

CCC(CC)C(=O)Nc1cc(=O)n(C)c(=O)n1C
inactive: growth inhibition [1] -3.07% | growth inhibition [2] 8.82% | viability increase [3] -0.82% | viability [4] 92.8% | viability [5] 87.4% | inhibition [6] 0.18% | RAM network inhibition [7] -2.19%

CC1CCN(c2nc(-c3ccccc3)c(C#N)c(=O)[nH]2)CC1
inactive: growth inhibition [1] -10.1% | growth inhibition [2] -13.7% | viability increase [3] -0.55% | viability [4] 101% | viability [5] 92.1% | inhibition [6] 1.46% | RAM network inhibition [7] 2.74%

Cc1cc(C)n2nc(S(=O)(=O)N(CC(C)C)CC(C)C)nc2n1
inactive: growth inhibition [1] 3.3% | growth inhibition [2] 3.41% | viability increase [3] -1.13% | viability [4] 104% | viability [5] 94.2% | inhibition [6] 1.08% | RAM network inhibition [7] 0.22%

CCOc1cc(CN2CCN(c3cccc(C(F)(F)F)c3)CC2)ccc1O
inactive: growth inhibition [1] -9.48% | growth inhibition [2] -4.3% | viability increase [3] -5.3% | viability [4] 82.7% | viability [5] 82.9% | inhibition [6] 1.4% | RAM network inhibition [7] 0.97%

O=C(NCCN1CCCC1)c1ccc(CS(=O)(=O)c2c(Cl)cccc2Cl)o1
inactive: growth inhibition [1] -6.75% | growth inhibition [2] -20.8% | viability increase [3] -0.97% | viability [4] 106% | viability [5] 102% | inhibition [6] 1.5% | RAM network inhibition [7] 2.61%

O=C(c1ccc(CN2CCc3ccccc3C2)cc1)N1CCCCC1
inactive: growth inhibition [1] 4.87% | growth inhibition [2] 3.72% | viability increase [3] -2.43% | viability [4] 94.2% | viability [5] 93.9% | inhibition [6] 3.59% | RAM network inhibition [7] 4.9%

COc1ccc(CNC(=O)c2ccc3c(c2)N(C)C(=O)CS3=O)cc1 (configuration not stated)
inactive: growth inhibition [1] -1% | growth inhibition [2] 7.29% | viability increase [3] 1.48% | viability [4] 103% | viability [5] 97.3% | inhibition [6] 1.41% | RAM network inhibition [7] 2.04%

CN1CCN(C(=O)c2ccccc2NC(=O)Cc2ccccc2)CC1
inactive: growth inhibition [1] -12.3% | growth inhibition [2] 1.69% | viability increase [3] -1.06% | viability [4] 98.4% | viability [5] 103% | inhibition [6] 1.83% | RAM network inhibition [7] 1.81%

CNC(=O)c1ccc2snnc2c1
inactive: growth inhibition [1] -8.38% | growth inhibition [2] 5.12% | viability increase [3] -1.54% | viability [4] 107% | viability [5] 97.9% | inhibition [6] 0.52% | RAM network inhibition [7] -0.47%

COc1ccc(N(CC(=O)Nc2nc3ccc(C)cc3s2)S(=O)(=O)c2c(C)nn(C)c2C)cc1
inactive: growth inhibition [1] -5.89% | growth inhibition [2] -16.3% | viability increase [3] -7.24% | viability [4] 64.9% | viability [5] 57.1% | inhibition [6] 1.33% | RAM network inhibition [7] 6.79%

Cc1cccc(-n2ncc3c(NCCc4ccc(S(N)(=O)=O)cc4)ncnc32)c1
inactive: growth inhibition [1] 2.13% | growth inhibition [2] 1.53% | viability increase [3] -2.67% | viability [4] 88.8% | viability [5] 82% | inhibition [6] 1.27% | RAM network inhibition [7] 4.84%

O=P(/C(=N/O)Sc1ccccc1)(N1CCOCC1)N1CCOCC1
inactive: growth inhibition [1] -7.6% | growth inhibition [2] 1.87% | viability increase [3] -4.88% | viability [4] 90% | viability [5] 97% | inhibition [6] 0.62% | RAM network inhibition [7] 4.34%

Cn1c(=NC(=O)c2ccco2)sc2cccc(F)c21
inactive: growth inhibition [1] -12.6% | growth inhibition [2] -1.11% | viability increase [3] -7.04% | viability [4] 80.9% | viability [5] 78.4% | inhibition [6] 2.1% | RAM network inhibition [7] 6.79%

CC(=O)N1CCc2cc(C(=O)CN3CCCN(Cc4ccc(F)cc4)C3)ccc21
inactive: growth inhibition [1] 4.55% | growth inhibition [2] 9.21% | viability increase [3] -1.12% | viability [4] 102% | viability [5] 95.8% | inhibition [6] 1.48% | RAM network inhibition [7] 2.92%

c1csc(CCNc2ncnc3sc4c(c23)CCC4)c1
inactive: growth inhibition [1] -5.19% | growth inhibition [2] 13.9% | viability increase [3] -5.93% | viability [4] 39.9% | viability [5] 50.1% | inhibition [6] 0.385% | RAM network inhibition [7] -0.9%

CCn1cc(C(=O)N2CCn3c(nc4ccccc43)C2)c(=O)c2ccc(C)nc21
inactive: growth inhibition [1] -10.2% | growth inhibition [2] -4.84% | viability increase [3] -2.81% | viability [4] 104% | viability [5] 94.3% | inhibition [6] 2.08% | RAM network inhibition [7] 0.07%

Cc1ccc(C2CC(=O)NC(SCc3ccccc3)=C2C#N)o1 (configuration not stated)
inactive: growth inhibition [1] -12.6% | growth inhibition [2] -9.71% | viability increase [3] -3.75% | viability [4] 85.7% | viability [5] 104% | inhibition [6] -0.825% | RAM network inhibition [7] 0.58%

Cc1noc(C)c1S(=O)(=O)N1CCN(C(c2ccccc2)c2ccc(Cl)cc2)CC1 (configuration not stated)
inactive: growth inhibition [1] -1.19% | growth inhibition [2] -0.625% | viability increase [3] 0.02% | viability [4] 66.3% | viability [5] 67.5% | inhibition [6] 1.61% | RAM network inhibition [7] 7.2%

CC(C)CCNC(=O)CCS(=O)(=O)c1cccc2nonc12
inactive: growth inhibition [1] -8.87% | growth inhibition [2] -22.1% | viability increase [3] -1.75% | viability [4] 105% | viability [5] 103% | inhibition [6] 1.04% | RAM network inhibition [7] 4.52%

Cc1cc(C)nc(SCC(=O)N2CCCCC2)n1
inactive: growth inhibition [1] -13.6% | growth inhibition [2] -20% | viability increase [3] 0.71% | viability [4] 97.4% | viability [5] 101% | inhibition [6] 2.34% | RAM network inhibition [7] 0.74%

COc1ccccc1C(=O)NC(C)c1nc2ccccc2[nH]1 (configuration not stated)
inactive: growth inhibition [1] -3.51% | growth inhibition [2] -5.35% | viability increase [3] 2.18% | viability [4] 99% | viability [5] 93% | inhibition [6] 3.37% | RAM network inhibition [7] 1.06%

CNS(=O)(=O)c1ccc(Oc2ccc(S(=O)(=O)NC)cc2)cc1
inactive: growth inhibition [1] 2.02% | growth inhibition [2] 2.91% | viability increase [3] -0.17% | viability [4] 86.7% | viability [5] 83.9% | inhibition [6] 2% | RAM network inhibition [7] 3.27%

CC(=O)Nc1ccc(S(=O)(=O)N2CCN(CCC#N)CC2)cc1
inactive: growth inhibition [1] -4.55% | growth inhibition [2] 6.44% | viability increase [3] 0.85% | viability [4] 111% | viability [5] 97.1% | inhibition [6] 1.86% | RAM network inhibition [7] 0.19%

CCOC(=O)CN1Cc2cccc(C(=O)O)c2C1=O
inactive: growth inhibition [1] -13.8% | growth inhibition [2] -18.1% | viability increase [3] -0.75% | viability [4] 95.6% | viability [5] 96.3% | inhibition [6] 0.535% | RAM network inhibition [7] 1.31%

COc1ccc(-c2nc(C#N)c(NCCCN3CCOCC3)o2)cc1
inactive: growth inhibition [1] 0.22% | growth inhibition [2] -5.34% | viability increase [3] -0.09% | viability [4] 103% | viability [5] 94% | inhibition [6] 1.28% | RAM network inhibition [7] 0.89%

O=C(NCc1cccs1)c1ccccc1F
inactive: growth inhibition [1] -9.19% | growth inhibition [2] -7.24% | viability increase [3] -0.25% | viability [4] 94.2% | viability [5] 88.9% | inhibition [6] 0.385% | RAM network inhibition [7] 1.34%

CCCNC(=O)CS(=O)Cc1nc(-c2cccc(OC)c2)oc1C (configuration not stated)
inactive: growth inhibition [1] -6.84% | growth inhibition [2] -0.045% | viability increase [3] -2.3% | viability [4] 96.6% | viability [5] 95.2% | inhibition [6] 1.2% | RAM network inhibition [7] -0.38%

O=C(COC(=O)c1cnccn1)c1ccc2c(c1)CCCC2
inactive: growth inhibition [1] -11.3% | growth inhibition [2] -17.1% | viability increase [3] -1.19% | viability [4] 91.9% | viability [5] 88.6% | inhibition [6] 1.32% | RAM network inhibition [7] 1.14%

CCOC(=O)C1C(=O)N(C(=O)c2cncc(Br)c2)CC1c1ccccc1 (configuration not stated)
inactive: growth inhibition [1] -0.835% | growth inhibition [2] 8.88% | viability increase [3] -0.37% | viability [4] 101% | viability [5] 106% | inhibition [6] 0.985% | RAM network inhibition [7] 9.56%

COc1ccc(N(CC(=O)NC2CCCCCCC2)S(=O)(=O)c2c(C)nn(C)c2C)cc1
inactive: growth inhibition [1] -20.7% | growth inhibition [2] -13.6% | viability increase [3] -2.87% | viability [4] 89.2% | viability [5] 87.5% | inhibition [6] 1.31% | RAM network inhibition [7] 0.05%

Reference: PubChem BioAssay
